Experimental data reported in ChEMBL document CHEMBL3525967, “In vitro glucuronidation of the antibacterial triclocarban and its oxidative metabolites” (Drug Metab Dispos, 2012).

Legend:
[1] = Drug excretion in Swiss webster mouse urine assessed as N-glucuronide-triclocarban formation at 5 mg/kg, po by LC-MS analysis; assay type: ADME, organism-based; set-up: dose 5 mg/kg, route oral; details: in vivo
Summary of the method: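 Mice were housed two per metabolic cage, with blank urine collected over the 24 h before dosing. TCC was given by oral gavage as a 1 mg/mL solution in 20/80 DMSO/PEG400 (v/v) at 5 mg/kg. Urine was collected at 0-24 h and 24-48 h and analysed by online LC-MS. Values are the mean of two independent experiments.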

[2] = Drug metabolism in microsomes (unknown origin) assessed as retention time at 10 uM by LC-UV-MS method; assay type: ADME, Microsome
Summary of the method: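 Retention times were measured on a C18 column (2 × 100 mm, 2.2 µm) at 300 µL/min. Solvent A was 25 mM ammonium acetate with 0.1% acetic acid; solvent B was ACN. Gradient: 30% B isocratic for 2 min, convex 30–85% B to 7.5 min, then […]. Detection was UV at 265 nm and ESI-MS in SRM mode.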

[3] = biological target: T1, UDP-glucuronosyltransferase 1A3 (Homo sapiens, UniProt P35503); experiment: Drug metabolism assessed as human UGT1A3-mediated N-glucuronide-triclocarban formation expressed in baculovirus infected insect sf9 cells incubated for 5 mins prior to UDPGA addition measured after 5 to 30 mins by LC-UV analysis; assay type: ADME
T1 sequence (P35503 whole entry): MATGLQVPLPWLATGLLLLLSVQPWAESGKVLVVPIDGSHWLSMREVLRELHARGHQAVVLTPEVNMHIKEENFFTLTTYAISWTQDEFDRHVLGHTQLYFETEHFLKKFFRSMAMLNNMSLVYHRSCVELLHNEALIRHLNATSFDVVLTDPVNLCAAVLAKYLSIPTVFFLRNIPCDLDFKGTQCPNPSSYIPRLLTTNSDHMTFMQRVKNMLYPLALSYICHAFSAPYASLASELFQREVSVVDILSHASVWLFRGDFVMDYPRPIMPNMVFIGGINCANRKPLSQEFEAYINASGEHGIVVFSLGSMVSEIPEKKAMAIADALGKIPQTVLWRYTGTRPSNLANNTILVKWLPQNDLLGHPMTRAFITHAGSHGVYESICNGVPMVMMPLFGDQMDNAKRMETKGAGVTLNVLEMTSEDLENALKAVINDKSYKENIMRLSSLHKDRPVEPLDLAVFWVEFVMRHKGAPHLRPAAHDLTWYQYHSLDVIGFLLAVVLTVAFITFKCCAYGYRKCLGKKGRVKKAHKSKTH
Summary of the method: (§1)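 Microsomes or UGT Supersomes (5 µg protein) were held 15 min on ice with alamethicin in 100 mM potassium phosphate pH 7.4. TCC was added at 10 µM (2% DMSO) with 10 mM MgCl2 and 10 mM saccharolactone, pre-warmed 5 min at 37 °C, then started with UDPGA. Samples at 5, 10, 15 and 30 min were quenched in ACN. Product was read by LC-UV at 265 nm; rate came from regression over time, three incubations.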

[4] = biological target: T2, UDP-glucuronosyltransferase 1A9 (Homo sapiens, UniProt O60656); experiment: Drug metabolism assessed as human UGT1A9-mediated N'-glucuronide-triclocarban formation expressed in baculovirus infected insect sf9 cells incubated for 5 mins prior to UDPGA addition measured after 30 mins by LC-ESI-MS analysis; assay type: ADME; details: sf9, 0.5 h
T2 sequence (O60656 whole entry): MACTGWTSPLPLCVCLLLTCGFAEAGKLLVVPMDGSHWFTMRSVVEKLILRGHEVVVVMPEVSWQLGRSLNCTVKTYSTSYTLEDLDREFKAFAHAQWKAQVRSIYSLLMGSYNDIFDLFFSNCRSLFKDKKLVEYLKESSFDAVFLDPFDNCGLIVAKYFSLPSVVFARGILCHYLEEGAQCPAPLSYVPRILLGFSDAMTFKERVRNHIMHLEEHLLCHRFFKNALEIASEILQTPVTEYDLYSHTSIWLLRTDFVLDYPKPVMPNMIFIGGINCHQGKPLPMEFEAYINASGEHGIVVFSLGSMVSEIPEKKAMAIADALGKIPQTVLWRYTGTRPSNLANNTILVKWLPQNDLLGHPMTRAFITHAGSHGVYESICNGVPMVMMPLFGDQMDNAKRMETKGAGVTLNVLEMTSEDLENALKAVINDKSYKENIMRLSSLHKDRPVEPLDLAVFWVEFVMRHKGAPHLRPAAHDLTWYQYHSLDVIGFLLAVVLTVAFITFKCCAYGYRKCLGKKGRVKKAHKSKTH
Summary of the method: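 TCC was incubated at 10 µM (2% DMSO) in 100 mM phosphate pH 7.4 with alamethicin-treated microsomes or Supersomes, 10 mM MgCl2 and 10 mM saccharolactone. After 5 min pre-incubation at 37 °C, UDPGA was added to start the reaction. Protein was raised up to 2 mg/mL. Samples were quenched in ACN with 1 µM DCC internal standard, centrifuged, and N-glucuronides detected by LC-ESI-MS/MS in SRM mode.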

[5] = biological target: T3, UDP-glucuronosyltransferase 1A8 (Homo sapiens, UniProt Q9HAW9); experiment: Drug metabolism assessed as human UGT1A8-mediated N-glucuronide-triclocarban formation expressed in baculovirus infected insect sf9 cells incubated for 5 mins prior to UDPGA addition measured after 5 to 30 mins by LC-UV analysis; assay type: ADME; summary of the method: as §1
T3 sequence (Q9HAW9 whole entry): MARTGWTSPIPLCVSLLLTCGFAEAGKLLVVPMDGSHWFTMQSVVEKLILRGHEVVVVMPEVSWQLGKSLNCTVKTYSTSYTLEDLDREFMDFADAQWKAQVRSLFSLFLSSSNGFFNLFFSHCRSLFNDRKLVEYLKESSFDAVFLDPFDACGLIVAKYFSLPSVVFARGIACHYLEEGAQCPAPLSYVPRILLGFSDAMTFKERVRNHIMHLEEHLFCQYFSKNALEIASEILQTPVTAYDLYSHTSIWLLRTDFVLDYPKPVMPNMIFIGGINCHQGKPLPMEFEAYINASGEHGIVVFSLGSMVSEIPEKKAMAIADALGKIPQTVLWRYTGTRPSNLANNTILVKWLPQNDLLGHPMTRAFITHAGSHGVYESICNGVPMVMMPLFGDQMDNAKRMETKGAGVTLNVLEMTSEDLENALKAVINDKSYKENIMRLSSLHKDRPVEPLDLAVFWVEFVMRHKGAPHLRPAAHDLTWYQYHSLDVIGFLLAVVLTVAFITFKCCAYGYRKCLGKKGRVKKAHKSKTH

[6] = tested on: Liver microsome; experiment: (§2) Drug metabolism in human liver microsomes after 30 mins by LC-ESI-MS analysis; assay type: ADME; details: microsomes, 0.5 h
Summary of the method: (§3)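 2'-OH-TCC at 0.2, 0.5, 1, 2, 3, 5, 10 and 50 µM incubated with liver microsomes (alamethicin, MgCl2, saccharolactone, UDPGA; 37 °C), sampled at 5, 10, 15 and 30 min. Samples ≥5 µM diluted 1:9 in ACN; LC-ESI-MS. KM and vmax fitted from rate vs concentration; intrinsic clearance derived from these; mean and SD of three.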

[7] = as §2; assay type: ADME; details: liver microsomes; summary of the method: as §3

Row | Vmax [6] | Km at 0.5 h [7] | Structure (SMILES) | Drug excretion [1] | Retention_time [2] | Drug metabolism [3] | Drug metabolism [4] | Drug metabolism [5]
1 | – | – | O=C(Nc1ccc(Cl)cc1)Nc1ccc(Cl)c(Cl)c1 [TRICLOCARBAN] | metabolite_detected | 5.1 min | metabolite_not_detected | metabolite_detected | metabolite_not_detected
2 | 5.37 nmol/min/mg | 3.08 µM | O=C(Nc1ccc(Cl)c(Cl)c1)Nc1ccc(Cl)cc1O | – | – | – | – | –
